{"source": "ChEMBL document CHEMBL3576847", "about": "“Discovery of 1-(3,3-dimethylbutyl)-3-(2-fluoro-4-methyl-5-(7-methyl-2-(methylamino)pyrido[2,3-d]pyrimidin-6-yl)phenyl)urea (LY3009120) as a pan-RAF inhibitor with minimal paradoxical activation and activity against BRAF or RAS mutant tumor cells” (J Med Chem, 2015)", "key": {"[1]": {"target": "RAF proto-oncogene serine/threonine-protein kinase (Homo sapiens, UniProt P04049)", "sequence (P04049 whole entry)": "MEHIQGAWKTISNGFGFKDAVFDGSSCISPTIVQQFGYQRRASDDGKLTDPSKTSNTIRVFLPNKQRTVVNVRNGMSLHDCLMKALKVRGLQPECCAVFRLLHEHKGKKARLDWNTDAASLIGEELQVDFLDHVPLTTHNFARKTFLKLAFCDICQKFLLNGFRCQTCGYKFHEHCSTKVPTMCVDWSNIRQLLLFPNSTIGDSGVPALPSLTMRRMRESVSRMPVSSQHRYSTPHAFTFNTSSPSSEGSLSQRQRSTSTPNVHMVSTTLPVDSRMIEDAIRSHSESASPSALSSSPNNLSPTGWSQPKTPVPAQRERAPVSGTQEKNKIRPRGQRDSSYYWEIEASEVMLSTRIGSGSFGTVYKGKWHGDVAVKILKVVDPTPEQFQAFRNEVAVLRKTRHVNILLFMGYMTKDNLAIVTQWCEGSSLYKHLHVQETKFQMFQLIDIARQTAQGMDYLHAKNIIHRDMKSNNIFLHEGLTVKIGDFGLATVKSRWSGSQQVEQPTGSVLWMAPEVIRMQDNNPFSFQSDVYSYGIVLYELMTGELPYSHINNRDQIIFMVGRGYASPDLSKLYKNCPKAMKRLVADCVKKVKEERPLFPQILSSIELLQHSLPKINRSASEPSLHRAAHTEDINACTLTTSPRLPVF", "experiment": "Inhibition of wild type CRAF (unknown origin) assessed as ADP formation measured for 5 hrs by pyruvate kinase/lactate dehydrogenase coupled assay in presence of ATP, MEK1, PEP, NADH"}, "[2]": {"target": "Vascular endothelial growth factor receptor 2 (Homo sapiens, UniProt P35968)", "sequence (P35968 whole entry)": "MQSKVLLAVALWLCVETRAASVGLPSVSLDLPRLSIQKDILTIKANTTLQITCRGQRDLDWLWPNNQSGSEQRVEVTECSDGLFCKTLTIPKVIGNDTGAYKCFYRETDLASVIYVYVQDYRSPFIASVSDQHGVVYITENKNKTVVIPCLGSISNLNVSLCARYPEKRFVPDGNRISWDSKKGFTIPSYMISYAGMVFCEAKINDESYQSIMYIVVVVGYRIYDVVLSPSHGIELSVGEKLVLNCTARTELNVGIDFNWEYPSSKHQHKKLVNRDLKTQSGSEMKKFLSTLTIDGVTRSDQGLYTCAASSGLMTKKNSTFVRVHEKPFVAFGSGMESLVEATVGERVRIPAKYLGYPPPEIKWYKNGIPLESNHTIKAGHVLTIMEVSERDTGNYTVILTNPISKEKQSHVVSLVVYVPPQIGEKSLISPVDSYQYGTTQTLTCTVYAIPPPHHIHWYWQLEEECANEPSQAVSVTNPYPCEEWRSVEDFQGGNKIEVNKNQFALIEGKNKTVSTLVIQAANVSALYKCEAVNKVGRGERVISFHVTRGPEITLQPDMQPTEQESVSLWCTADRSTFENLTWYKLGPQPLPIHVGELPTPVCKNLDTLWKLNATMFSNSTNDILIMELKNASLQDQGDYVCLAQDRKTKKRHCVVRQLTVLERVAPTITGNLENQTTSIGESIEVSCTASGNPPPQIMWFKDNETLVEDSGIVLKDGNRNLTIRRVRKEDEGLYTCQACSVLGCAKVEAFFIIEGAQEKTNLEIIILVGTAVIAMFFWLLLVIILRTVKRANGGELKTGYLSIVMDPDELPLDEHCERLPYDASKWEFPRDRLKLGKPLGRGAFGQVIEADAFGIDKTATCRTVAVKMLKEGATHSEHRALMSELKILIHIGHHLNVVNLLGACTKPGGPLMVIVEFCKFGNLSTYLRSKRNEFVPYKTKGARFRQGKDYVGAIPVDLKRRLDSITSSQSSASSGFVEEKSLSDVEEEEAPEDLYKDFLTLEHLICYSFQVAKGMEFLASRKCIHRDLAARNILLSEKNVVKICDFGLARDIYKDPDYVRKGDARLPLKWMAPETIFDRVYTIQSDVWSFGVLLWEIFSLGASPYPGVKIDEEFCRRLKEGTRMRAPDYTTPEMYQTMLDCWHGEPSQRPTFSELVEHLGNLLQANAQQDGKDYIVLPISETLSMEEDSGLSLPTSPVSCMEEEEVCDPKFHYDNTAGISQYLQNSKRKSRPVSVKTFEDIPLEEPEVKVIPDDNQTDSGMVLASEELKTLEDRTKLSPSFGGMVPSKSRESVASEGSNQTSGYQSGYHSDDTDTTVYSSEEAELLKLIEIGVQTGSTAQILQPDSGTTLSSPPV", "experiment": "Inhibition of KDR (unknown origin)"}, "A-375": {"system": "A-375", "experiment": "cells", "conditions": "Homo sapiens, A-375, 72 h"}, "[3]": {"target": "Dual specificity mitogen-activated protein kinase kinase; MEK1/2 (Homo sapiens, UniProt P36507+Q02750)", "experiment": "Inhibition of MEK (unknown origin)"}, "HCT-116": {"system": "HCT-116", "experiment": "cells", "conditions": "Homo sapiens, HCT-116, 67 h"}, "GTPase KRas": {"target": "GTPase KRas (Homo sapiens, UniProt P01116, G13D)", "sequence (P01116 whole entry G13D)": "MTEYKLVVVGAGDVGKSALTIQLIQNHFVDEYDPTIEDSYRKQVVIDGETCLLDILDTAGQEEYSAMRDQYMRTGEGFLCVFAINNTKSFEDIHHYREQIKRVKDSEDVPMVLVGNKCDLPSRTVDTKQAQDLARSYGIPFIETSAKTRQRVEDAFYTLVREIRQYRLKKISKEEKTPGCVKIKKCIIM", "experiment": "Inhibition of KRAS G13D mutant in human HCT116 cells assessed as inhibition of ERK phosphorylation by ELISA", "assay_type": "cell-based, HCT-116", "outline": "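HCT116 cells (KRAS G13D, BRAF WT; RAF signalling via CRAF) were treated with compound, and the change in cellular phospho-ERK was measured. IC50 was taken as the concentration inhibiting phospho-ERK.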"}, "[4]": {"experiment": "Clearance in iv dosed rat administered as suspension", "assay_type": "ADME, organism-based", "conditions": "in vivo"}, "[5]": {"target": "Serine/threonine-protein kinase B-raf (Homo sapiens, UniProt P15056)", "sequence (P15056 whole entry)": "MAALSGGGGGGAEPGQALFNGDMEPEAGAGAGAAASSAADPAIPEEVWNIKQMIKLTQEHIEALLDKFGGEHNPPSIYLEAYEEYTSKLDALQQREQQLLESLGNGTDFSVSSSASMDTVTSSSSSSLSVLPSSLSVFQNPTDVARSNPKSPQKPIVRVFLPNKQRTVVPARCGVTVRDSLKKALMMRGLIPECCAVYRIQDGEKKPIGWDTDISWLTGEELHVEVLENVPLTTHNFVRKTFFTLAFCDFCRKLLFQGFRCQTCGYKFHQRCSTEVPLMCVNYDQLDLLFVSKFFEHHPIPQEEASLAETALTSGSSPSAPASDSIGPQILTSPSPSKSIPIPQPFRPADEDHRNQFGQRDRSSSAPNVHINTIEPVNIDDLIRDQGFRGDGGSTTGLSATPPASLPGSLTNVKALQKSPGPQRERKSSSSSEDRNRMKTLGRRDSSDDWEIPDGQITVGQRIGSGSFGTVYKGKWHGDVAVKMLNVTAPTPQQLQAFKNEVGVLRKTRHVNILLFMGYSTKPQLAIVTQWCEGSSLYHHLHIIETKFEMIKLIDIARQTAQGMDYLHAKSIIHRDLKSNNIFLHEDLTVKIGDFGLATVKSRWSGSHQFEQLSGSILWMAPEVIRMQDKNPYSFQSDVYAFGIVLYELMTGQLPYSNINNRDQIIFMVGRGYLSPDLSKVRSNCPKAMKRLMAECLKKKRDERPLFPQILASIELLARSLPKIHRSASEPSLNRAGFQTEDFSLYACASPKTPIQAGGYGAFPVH", "experiment": "Inhibition of wild type BRAF (unknown origin) assessed as ADP formation measured for 5 hrs by pyruvate kinase/lactate dehydrogenase coupled assay in presence of ATP, MEK1, NADH"}, "[6]": {"target": "T1, Serine/threonine-protein kinase B-raf (Homo sapiens, UniProt P15056, V600E)", "T1 sequence (P15056 2-766 V600E limits assumed)": "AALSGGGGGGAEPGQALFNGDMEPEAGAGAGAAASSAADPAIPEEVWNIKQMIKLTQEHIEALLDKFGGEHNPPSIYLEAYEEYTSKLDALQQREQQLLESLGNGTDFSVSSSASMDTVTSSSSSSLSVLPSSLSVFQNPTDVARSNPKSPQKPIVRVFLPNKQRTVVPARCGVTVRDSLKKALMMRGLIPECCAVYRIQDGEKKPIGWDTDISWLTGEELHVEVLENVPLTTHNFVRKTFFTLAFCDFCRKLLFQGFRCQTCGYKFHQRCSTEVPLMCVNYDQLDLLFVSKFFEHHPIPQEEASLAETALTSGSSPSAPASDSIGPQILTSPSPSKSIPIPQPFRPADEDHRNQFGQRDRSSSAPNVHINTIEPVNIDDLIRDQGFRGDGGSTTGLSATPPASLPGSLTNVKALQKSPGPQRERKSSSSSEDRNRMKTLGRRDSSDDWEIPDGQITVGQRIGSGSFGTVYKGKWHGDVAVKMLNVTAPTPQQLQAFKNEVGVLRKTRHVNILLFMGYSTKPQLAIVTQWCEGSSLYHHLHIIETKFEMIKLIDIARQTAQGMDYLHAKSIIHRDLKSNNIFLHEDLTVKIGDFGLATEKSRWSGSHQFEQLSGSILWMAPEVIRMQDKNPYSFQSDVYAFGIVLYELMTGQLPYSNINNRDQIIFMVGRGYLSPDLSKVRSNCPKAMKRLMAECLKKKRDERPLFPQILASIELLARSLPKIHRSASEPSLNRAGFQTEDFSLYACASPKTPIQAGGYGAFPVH", "experiment": "Inhibition of recombinant BRAF V600E mutant (unknown origin) assessed as ADP formation measured for 5 hrs by pyruvate kinase/lactate dehydrogenase coupled assay in presence of ATP, MEK1, NADH"}, "[7]": {"target": "T1, Serine/threonine-protein kinase B-raf", "experiment": "Inhibition of BRAF V600E mutant in human A375 cells assessed as inhibition of ERK phosphorylation measured after 72 hrs by ELISA assay", "assay_type": "cell-based, A-375"}, "[8]": {"experiment": "Oral bioavailability in rat administered as suspension", "assay_type": "ADME, organism-based", "conditions": "in vivo"}}}
{"smiles": "CNc1cc2nc(C)c(-c3cc(NC(=O)NCCC(C)(C)C)c(F)cc3C)cc2cn1", "values": [{"measurement": "IC50", "setting": "[1]", "result": 5.6, "unit": "nM"}, {"measurement": "IC50", "setting": "[2]", "result": 170, "unit": "nM"}, {"measurement": "IC50", "setting": "A-375", "result": 11, "unit": "nM"}, {"measurement": "IC50", "setting": "[3]", "result": 5900, "unit": "nM"}, {"measurement": "IC50", "setting": "HCT-116", "result": 320, "unit": "nM"}, {"measurement": "IC50", "setting": "GTPase KRas", "result": 120, "unit": "nM"}, {"measurement": "clearance", "setting": "[4]", "result": 3.36, "unit": "mL/min/kg"}, {"measurement": "IC50", "setting": "[5]", "result": 28, "unit": "nM"}, {"measurement": "IC50", "setting": "[6]", "result": 18, "unit": "nM"}, {"measurement": "IC50", "setting": "[7]", "result": 47, "unit": "nM"}, {"measurement": "bioavailability", "setting": "[8]", "result": 30, "unit": "%"}]}
{"smiles": "CNc1ncc2cc(-c3ccc(F)c(NC(=O)NCCC(C)(C)C)c3)c(C)nc2n1", "values": [{"measurement": "IC50", "setting": "[1]", "result": 2.8, "unit": "nM"}, {"measurement": "IC50", "setting": "[2]", "result": 750, "unit": "nM"}, {"measurement": "IC50", "setting": "A-375", "result": 26, "unit": "nM"}, {"measurement": "IC50", "setting": "[3]", "result": "> 20000", "unit": "nM"}, {"measurement": "IC50", "setting": "HCT-116", "result": 280, "unit": "nM"}, {"measurement": "IC50", "setting": "GTPase KRas", "result": 48, "unit": "nM"}, {"measurement": "IC50", "setting": "[5]", "result": 18, "unit": "nM"}, {"measurement": "IC50", "setting": "[6]", "result": 7.6, "unit": "nM"}, {"measurement": "IC50", "setting": "[7]", "result": 110, "unit": "nM"}]}
{"smiles": "CNc1ncc2cc(-c3cc(NC(=O)NCCC(C)(C)C)c(F)cc3C)cnc2n1", "values": [{"measurement": "IC50", "setting": "[1]", "result": 1.2, "unit": "nM"}, {"measurement": "IC50", "setting": "[2]", "result": 1900, "unit": "nM"}, {"measurement": "IC50", "setting": "A-375", "result": 18, "unit": "nM"}, {"measurement": "IC50", "setting": "[3]", "result": "> 20000", "unit": "nM"}, {"measurement": "IC50", "setting": "HCT-116", "result": 110, "unit": "nM"}, {"measurement": "IC50", "setting": "GTPase KRas", "result": 16, "unit": "nM"}, {"measurement": "IC50", "setting": "[5]", "result": 4.4, "unit": "nM"}, {"measurement": "IC50", "setting": "[6]", "result": 2, "unit": "nM"}, {"measurement": "IC50", "setting": "[7]", "result": 27, "unit": "nM"}]}
{"smiles": "Cc1cc(F)c(NC(=O)NCCC(C)(C)C)cc1-c1cc2cnc(N)nc2nc1C", "values": [{"measurement": "IC50", "setting": "[2]", "result": 540, "unit": "nM"}, {"measurement": "IC50", "setting": "A-375", "result": 33, "unit": "nM"}, {"measurement": "IC50", "setting": "HCT-116", "result": 190, "unit": "nM"}, {"measurement": "IC50", "setting": "[6]", "result": 7.9, "unit": "nM"}]}
{"smiles": "CCn1c(=O)c(-c2cc(NC(=O)NCCC(C)(C)C)c(F)cc2C)cc2cnc(NC)cc21", "values": [{"measurement": "IC50", "setting": "[1]", "result": 5.2, "unit": "nM"}, {"measurement": "IC50", "setting": "[2]", "result": 25, "unit": "nM"}, {"measurement": "IC50", "setting": "A-375", "result": 34, "unit": "nM"}, {"measurement": "IC50", "setting": "[3]", "result": 2500, "unit": "nM"}, {"measurement": "IC50", "setting": "HCT-116", "result": 130, "unit": "nM"}, {"measurement": "IC50", "setting": "GTPase KRas", "result": 120, "unit": "nM"}, {"measurement": "IC50", "setting": "[5]", "result": 11, "unit": "nM"}, {"measurement": "IC50", "setting": "[6]", "result": 4.2, "unit": "nM"}, {"measurement": "IC50", "setting": "[7]", "result": 40, "unit": "nM"}]}
{"smiles": "CNc1cc2nc(C)c(-c3cc(NC(=O)NCCC(C)(C)C)ccc3C)cc2cn1", "values": [{"measurement": "IC50", "setting": "[1]", "result": 6.7, "unit": "nM"}, {"measurement": "IC50", "setting": "A-375", "result": 35, "unit": "nM"}, {"measurement": "IC50", "setting": "[3]", "result": "> 20000", "unit": "nM"}, {"measurement": "IC50", "setting": "HCT-116", "result": 510, "unit": "nM"}, {"measurement": "IC50", "setting": "GTPase KRas", "result": 270, "unit": "nM"}, {"measurement": "IC50", "setting": "[5]", "result": 27, "unit": "nM"}, {"measurement": "IC50", "setting": "[6]", "result": 4.3, "unit": "nM"}, {"measurement": "IC50", "setting": "[7]", "result": 140, "unit": "nM"}]}
